Assay results reported in ChEMBL document CHEMBL4033620, “Design, synthesis and biological evaluation of quinoline derivatives as HDAC class I inhibitors” (Eur J Med Chem, 2017).

Legend:
[1] = target: Histone deacetylase (HDAC1 and HDAC2) (Homo sapiens, UniProt Q13547+Q92769); assay: Inhibition of HDAC1/2 in human HeLa cell nuclear extract using COLOR DE LYS as substrate pretreated for 5 mins followed by substrate addition measured after 30 mins by UV-absorption method; assay type: cell-based
[2] = tested on: HEL; assay: Antiproliferative activity against human HEL cells after 48 hrs by MTT assay; assay type: functional, cell-based
[3] = tested on: HeLa; assay: Antiproliferative activity against human HeLa cells after 48 hrs by MTT assay; assay type: functional, cell-based
Method in brief: (§1)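 Cells grown in RPMI1640 with 10% FBS at 37°C, 5% CO2. Seeded at 4000–5000 cells/well for 8 h, then exposed to a range of compound concentrations for 48 h. 0.5% MTT solution added for 4 h, formazan dissolved in DMSO, absorbance read at 570 nm. IC50 derived from inhibition ratios, given as mean ± standard deviation of two or three separate determinations.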

[4] = tested on: MOLT-4; assay: Antiproliferative activity against human MOLT4 cells after 48 hrs by MTT assay; assay type: functional, cell-based; details: MOLT-4, 48 h
[5] = tested on: PC-3; assay: Antiproliferative activity against human PC3 cells after 48 hrs by MTT assay; assay type: functional, cell-based; details: PC-3, 48 h; method in brief: as §1
[6] = tested on: K562; assay: Antiproliferative activity against human K562 cells after 48 hrs by MTT assay; assay type: functional, cell-based; details: K562, 48 h
[7] = tested on: K562; assay: Induction of apoptosis in human K562 cells assessed as early apoptotic cells at 1 uM after 24 hrs by Annexin V-FITC/propidium iodide staining-based flow cytometry (reference value: 4.78%); assay type: functional
[8] = tested on: K562; assay: Induction of apoptosis in human K562 cells assessed as late apoptotic cells at 1 uM after 24 hrs by Annexin V-FITC/propidium iodide staining-based flow cytometry (reference value: 2.83%); assay type: functional
[9] = tested on: K562; assay: Induction of apoptosis in human K562 cells assessed as late apoptotic cells at 2 uM after 24 hrs by Annexin V-FITC/propidium iodide staining-based flow cytometry (reference value: 2.83%); assay type: functional
[10] = tested on: K562; assay: Induction of apoptosis in human K562 cells assessed as necrotic cells at 1 uM after 24 hrs by Annexin V-FITC/propidium iodide staining-based flow cytometry (reference value: 0.035%); assay type: functional
[11] = tested on: K562; assay: Induction of apoptosis in human K562 cells assessed as necrotic cells at 2 uM after 24 hrs by Annexin V-FITC/propidium iodide staining-based flow cytometry (reference value: 0.035%); assay type: functional
[12] = tested on: K562; assay: Induction of apoptosis in human K562 cells assessed as viable cells at 2 uM after 24 hrs by Annexin V-FITC/propidium iodide staining-based flow cytometry (reference value: 92.4%); assay type: functional; details: for viability at 2 µM: Homo sapiens, K562, 24 h, read-out: Activity
[13] = tested on: K562; assay: Induction of apoptosis in human K562 cells after 24 hrs by Annexin V-FITC/propidium iodide staining-based flow cytometric method; assay type: functional, cell-based
[14] = tested on: K562; assay: Induction of apoptosis in human K562 cells assessed as viable cells at 1 uM after 24 hrs by Annexin V-FITC/propidium iodide staining-based flow cytometry (reference value: 92.4%); assay type: functional; details: for viability at 1 µM: Homo sapiens, K562, 24 h, read-out: Activity
[15] = tested on: K562; assay: Induction of apoptosis in human K562 cells assessed as early apoptotic cells at 2 uM after 24 hrs by Annexin V-FITC/propidium iodide staining-based flow cytometry (reference value: 4.78%); assay type: functional
[16] = Inhibition of Class 1 histone deacetylase in human K562 cells using Boc-Lys (acetyl)-AMC as substrate preincubated with compound for 3 hrs followed by substrate addition measured after 3 hrs by fluorometric analysis; assay type: cell-based
[17] = tested on: PC-3; assay: Potency index, ratio of vorinostat IC50 to compound IC50 for human PC3 cells; assay type: functional
Method in brief: (§2)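 Cells were grown in RPMI1640 with 10% FBS at 37°C and 5% CO2, seeded at 4000–5000 cells/well for 8 h, then exposed to a compound concentration series for 48 h. MTT (0.5%) was added for 4 h and formazan dissolved in DMSO. A570 was read and IC50 derived from inhibition ratios.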

[18] = target: T1, Histone deacetylase 8 (Homo sapiens, UniProt Q9BY41); assay: Inhibition of HDAC8 (unknown origin) using substrate after 30 mins by fluorometric analysis
T1 sequence (Q9BY41 whole entry): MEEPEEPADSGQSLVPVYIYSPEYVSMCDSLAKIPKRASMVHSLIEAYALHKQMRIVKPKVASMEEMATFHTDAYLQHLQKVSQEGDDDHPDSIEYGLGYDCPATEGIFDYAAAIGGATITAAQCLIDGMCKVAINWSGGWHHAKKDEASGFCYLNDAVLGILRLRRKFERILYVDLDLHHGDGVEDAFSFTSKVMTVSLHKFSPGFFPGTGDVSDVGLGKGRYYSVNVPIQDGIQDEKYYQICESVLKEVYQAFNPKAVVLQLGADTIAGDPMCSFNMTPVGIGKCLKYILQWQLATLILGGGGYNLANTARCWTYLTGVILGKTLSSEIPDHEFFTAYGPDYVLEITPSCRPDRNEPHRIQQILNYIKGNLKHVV

[19] = target: Histone deacetylase 1 (Homo sapiens, UniProt Q13547); assay: Inhibition of HDAC1 (unknown origin) using substrate after 30 mins by fluorometric analysis
[20] = Inhibition of Class 2a histone deacetylase in human K562 cells using Boc-Lys-(epsilon-trifluoromethylacetyl)-AMC as substrate preincubated with compound for 3 hrs followed by substrate addition measured after 3 hrs by fluorometric analysis; assay type: cell-based
[21] = target: T2, Protein deacetylase HDAC6 (Homo sapiens, UniProt Q9UBN7); assay: Inhibition of HDAC6 (unknown origin) using substrate after 30 mins by fluorometric analysis
T2 sequence (Q9UBN7 whole entry): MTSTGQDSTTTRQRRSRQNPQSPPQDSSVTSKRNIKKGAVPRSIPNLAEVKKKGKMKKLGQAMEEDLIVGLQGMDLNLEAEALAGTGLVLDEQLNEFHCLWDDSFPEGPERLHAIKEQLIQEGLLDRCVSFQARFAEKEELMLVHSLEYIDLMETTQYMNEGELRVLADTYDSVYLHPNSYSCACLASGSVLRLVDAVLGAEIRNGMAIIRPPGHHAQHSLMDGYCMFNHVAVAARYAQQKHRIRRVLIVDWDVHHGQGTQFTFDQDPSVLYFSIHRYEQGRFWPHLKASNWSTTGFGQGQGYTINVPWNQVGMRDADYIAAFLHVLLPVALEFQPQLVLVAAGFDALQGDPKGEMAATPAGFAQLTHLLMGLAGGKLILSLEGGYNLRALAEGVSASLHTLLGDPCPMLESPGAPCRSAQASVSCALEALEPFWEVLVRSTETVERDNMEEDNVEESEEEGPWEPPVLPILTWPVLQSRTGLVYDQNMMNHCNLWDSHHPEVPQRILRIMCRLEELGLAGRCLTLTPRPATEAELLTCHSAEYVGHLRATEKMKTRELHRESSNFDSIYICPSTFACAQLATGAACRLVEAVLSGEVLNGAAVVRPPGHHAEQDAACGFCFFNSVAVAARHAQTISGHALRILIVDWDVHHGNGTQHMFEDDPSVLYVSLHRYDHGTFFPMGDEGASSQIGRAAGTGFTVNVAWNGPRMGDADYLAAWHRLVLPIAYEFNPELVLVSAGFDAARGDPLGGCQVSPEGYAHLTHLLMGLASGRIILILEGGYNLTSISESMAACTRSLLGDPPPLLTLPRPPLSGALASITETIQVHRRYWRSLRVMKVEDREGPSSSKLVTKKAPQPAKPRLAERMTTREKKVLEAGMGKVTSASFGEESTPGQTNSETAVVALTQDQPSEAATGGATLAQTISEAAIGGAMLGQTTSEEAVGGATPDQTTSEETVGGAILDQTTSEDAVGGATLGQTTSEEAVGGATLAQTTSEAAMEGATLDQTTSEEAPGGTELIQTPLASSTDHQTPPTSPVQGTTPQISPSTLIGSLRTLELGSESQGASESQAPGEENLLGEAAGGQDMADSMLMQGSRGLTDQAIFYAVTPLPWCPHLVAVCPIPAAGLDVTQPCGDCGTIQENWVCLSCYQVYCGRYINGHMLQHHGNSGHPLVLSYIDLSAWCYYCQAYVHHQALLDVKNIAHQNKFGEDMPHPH

[22] = tested on: K562; assay: Potency index, ratio of vorinostat IC50 to compound IC50 for human K562 cells; assay type: functional; method in brief: as §2

Chain of Histone deacetylase 1 (Q13547 whole entry): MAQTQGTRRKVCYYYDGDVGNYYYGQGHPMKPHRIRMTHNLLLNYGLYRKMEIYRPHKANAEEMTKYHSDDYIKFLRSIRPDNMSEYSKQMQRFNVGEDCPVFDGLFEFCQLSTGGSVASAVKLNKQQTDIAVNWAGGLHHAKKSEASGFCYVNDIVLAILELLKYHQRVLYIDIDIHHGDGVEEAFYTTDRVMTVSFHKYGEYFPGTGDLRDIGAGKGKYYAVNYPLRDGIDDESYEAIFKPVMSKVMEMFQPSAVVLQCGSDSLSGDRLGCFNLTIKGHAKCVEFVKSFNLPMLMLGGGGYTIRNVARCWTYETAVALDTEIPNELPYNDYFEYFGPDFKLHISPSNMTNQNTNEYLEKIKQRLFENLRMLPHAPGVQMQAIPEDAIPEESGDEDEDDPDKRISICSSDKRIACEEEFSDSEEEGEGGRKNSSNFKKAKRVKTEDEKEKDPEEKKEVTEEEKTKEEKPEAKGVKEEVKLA

O=C(NO)c1ccc(CN(Cc2ccccc2)Cc2ccc3ccccc3n2)cc1
IC50 [1]: 836 nM

O=C(/C=C/c1ccc(CC(=O)N(Cc2ccc3ccccc3n2)c2ccccc2)cc1)NO
IC50 [1]: 720 nM

COc1cccc2ccc(CNCc3ccc(/C=C/C(=O)NO)cc3)nc12
IC50 [2]: 220 nM | IC50 [3]: 3330 nM | IC50 [4]: 190 nM | IC50 [5]: 4600 nM | IC50 [1]: 206 nM | IC50 [6]: 750 nM

O=C(/C=C/c1ccc(C(=O)N(Cc2ccc3ccccc3n2)c2ccccc2)cc1)NO
IC50 [1]: > 1000 nM

O=C(/C=C/c1ccc(CN(Cc2ccccc2)Cc2ccc3ccccc3n2)cc1)NO
IC50 [1]: > 1000 nM

O=C(/C=C/c1ccc(CN(Cc2ccccc2)Cc2ccc3cc(Cl)ccc3n2)cc1)NO
IC50 [1]: > 1000 nM

O=C(NO)c1ccc(CNCc2ccc3ccccc3n2)cc1
IC50 [1]: > 1000 nM

O=C(/C=C/c1cccc(CN(Cc2ccccc2)Cc2ccc3cc(Br)ccc3n2)c1)NO
IC50 [1]: > 1000 nM

O=C(CCCCCCC(=O)Nc1ccccc1)NO [VORINOSTAT]
Activity [7]: 6.1% | Activity [8]: 2.99% | Activity [9]: 4.04% | Activity [10]: 0.06% | Activity [11]: 0.05% | Activity [12]: 88.9% | Activity [13]: Dose-dependent effect | IC50 [5]: 13900 nM | Activity [14]: 90.8% | Activity [15]: 6.97%

O=C(/C=C/c1ccc(CC(=O)N(Cc2ccc3cc(Br)ccc3n2)c2ccccc2)cc1)NO
IC50 [1]: > 1000 nM

COc1ccc2nc(CNCc3ccc(C(=O)NO)cc3)ccc2c1
IC50 [1]: > 1000 nM

O=C(/C=C/c1ccc(C(=O)N(Cc2ccc3cc(Br)ccc3n2)c2ccccc2)cc1)NO
IC50 [1]: > 1000 nM

O=C(/C=C/c1ccc(CNCc2ccc3cccc(Cl)c3n2)cc1)NO
Activity [7]: 38.2% | IC50 [2]: 110 nM | Activity [8]: 3.75% | IC50 [16]: 64 nM | Activity [9]: 2.96% | Activity [10]: 0.145% | Activity [11]: 0.174% | Ratio IC50 [17]: 3 - 5 | IC50 [3]: 1820 nM | viability at 2 µM [12]: 40.7% | IC50 [18]: 911 nM | IC50 [4]: 160 nM | IC50 [19]: 95 nM | Activity [13]: Dose-dependent effect | IC50 [20]: 4210 nM | IC50 [5]: 2920 nM | IC50 [1]: 275 nM | IC50 [6]: 360 nM | viability at 1 µM [14]: 57.9% | IC50 [21]: 36.5 nM | Ratio IC50 [22]: 3 - 5 | Activity [15]: 56.2%

O=C(/C=C/c1ccc(CNCc2ccc3cc(Br)ccc3n2)cc1)NO
IC50 [1]: 375 nM

O=C(NO)c1ccc(CNCc2ccc3cccc(Cl)c3n2)cc1
IC50 [1]: > 1000 nM

O=C(/C=C/c1ccc(C(=O)N(Cc2ccc3ccccc3n2)c2ccc(Br)cc2)cc1)NO
IC50 [1]: > 1000 nM

O=C(/C=C/c1ccc(CN(Cc2ccccc2)Cc2ccc3cc(Br)ccc3n2)cc1)NO
IC50 [1]: > 1000 nM

O=C(NO)c1ccc(CNCc2ccc3cc(Br)ccc3n2)cc1
IC50 [1]: > 1000 nM

COc1cccc2ccc(CN(C(=O)c3ccc(/C=C/C(=O)NO)cc3)c3ccccc3)nc12
IC50 [1]: 724 nM

O=C(/C=C/c1ccc(CNCc2ccc3ccccc3n2)cc1)NO
Activity [7]: 34.5% | IC50 [2]: 150 nM | Activity [8]: 1.95% | IC50 [16]: 108 nM | Activity [9]: 2.16% | Activity [10]: 0.121% | Activity [11]: 0.072% | Ratio IC50 [17]: 3 - 5 | IC50 [3]: 2200 nM | viability at 2 µM [12]: 39.6% | IC50 [18]: 442 nM | IC50 [4]: 240 nM | IC50 [19]: 72.5 nM | Activity [13]: Dose-dependent effect | IC50 [20]: 5210 nM | IC50 [5]: 3080 nM | IC50 [1]: 138 nM | IC50 [6]: 510 nM | viability at 1 µM [14]: 63.4% | IC50 [21]: 49.5 nM | Ratio IC50 [22]: 3 - 5 | Activity [15]: 58.2%

O=C(/C=C/c1cccc(CNCc2ccc3cc(Br)ccc3n2)c1)NO
IC50 [1]: 559 nM

COc1ccc2nc(CNCc3ccc(/C=C/C(=O)NO)cc3)ccc2c1
IC50 [2]: 130 nM | IC50 [3]: 2680 nM | IC50 [4]: 230 nM | IC50 [5]: 3700 nM | IC50 [1]: 236 nM | IC50 [6]: 690 nM

COc1ccc2nc(CN(C(=O)Cc3ccc(/C=C/C(=O)NO)cc3)c3ccccc3)ccc2c1
IC50 [1]: 560 nM

COc1ccc(N(Cc2ccc3cccc(Cl)c3n2)C(=O)c2ccc(/C=C/C(=O)NO)cc2)cc1
IC50 [1]: > 1000 nM

O=C(/C=C/c1ccc(CNCc2ccc3cc(Cl)ccc3n2)cc1)NO
IC50 [2]: 220 nM | IC50 [3]: 3030 nM | IC50 [4]: 250 nM | IC50 [5]: 4350 nM | IC50 [1]: 305 nM | IC50 [6]: 720 nM

CCCCCCN(Cc1cccc(/C=C/C(=O)NO)c1)Cc1ccc2cc(Br)ccc2n1
IC50 [1]: > 1000 nM

CCCCCCN(Cc1ccc(/C=C/C(=O)NO)cc1)Cc1ccc2cc(Br)ccc2n1
IC50 [1]: > 1000 nM

COc1ccc2nc(CN(Cc3ccccc3)Cc3ccc(/C=C/C(=O)NO)cc3)ccc2c1
IC50 [1]: > 1000 nM

COc1ccc(N(Cc2ccc3ccccc3n2)C(=O)c2ccc(/C=C/C(=O)NO)cc2)cc1
IC50 [1]: 744 nM
